Experiments:
[1] = folding enthalpy; higher = less favourable; fluorescence melt of hairpins on a sequencing array, two-state fit; settings: sodium 0.088 M
In short: (§1)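 Hairpins were imaged by Cy3 fluorescence on a sequenced MiSeq flow cell with annealed Cy3 and quencher oligos, in 50 mM Na-HEPES pH 8.0, 25 mM NaCl, in 2.5 °C steps up to 60 °C. Bootstrapped two-state fits of normalised signals gave melting temperature and folding enthalpy. Four replicates were combined by inverse variance, and fitted temperatures were raised by 9.35 °C to match UV melts.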

[2] = melting temperature; fluorescence melt of hairpins on a sequencing array, two-state fit, raised by 9.35 °C to match UV melts; settings: sodium 0.088 M
In short: as §1

Sequence	folding enthalpy [1]	Tm [2]
GCACACGAAAGTGACTGC ((((((....)))..)))	-17.9 kcal/mol	37.6 °C
GCACACGAAAGTGGCTGC ((((((....)))..)))	-20.7 kcal/mol	54.3 °C
GCACACGAAAGTGGTTGC ((((((....)))..)))	-15.5 kcal/mol	45.9 °C
GCACACGAAAGTGTCTGC ((((((....)))..)))	-15.3 kcal/mol	42 °C
GCACACTCGAAAGAGTGC (((..(((....))))))	-9.86 kcal/mol	38 °C
GCACAGAAATGTGC (((((....)))))	-33.9 kcal/mol	57.2 °C
GCACAGACGAAAGTCTGC (((..(((....))))))	-8.42 kcal/mol	34.5 °C
GCACAGCCGAAAGGCTGC (((..(((....))))))	-6.1 kcal/mol	39.9 °C
GCACAGCGAAAGCAATGC (((..((....))..)))	-10.9 kcal/mol	37.3 °C
GCACAGCGAAAGCATTGC (((..((....))..)))	-14.4 kcal/mol	38.2 °C
GCACAGCGAAAGCCGCGC ((.(.((....)).).))	-20.3 kcal/mol	46.5 °C
GCACAGCGAAAGCGCTGC (((..((....))..)))	-14.8 kcal/mol	49.2 °C
GCACAGCGAAAGCTATGC (((.(((....))).)))	-40.8 kcal/mol	49.5 °C
GCACAGCGAAAGCTTAGC ((..(((....)))..))	-10.9 kcal/mol	31.8 °C
GCACAGCGAAAGCTTGC (((.(((....))))))	-20.1 kcal/mol	51.5 °C
GCACAGCGAAAGCTTGGC ((..(((....)))..))	-15.4 kcal/mol	47.5 °C
GCACAGGCGAAAGCCTGC (((..(((....))))))	-6.09 kcal/mol	42.6 °C
GCACAGGGAAACCTGCGC ((.((((....)))).))	-44.3 kcal/mol	51.8 °C
GCACAGGGAAACTTGTGC (((((.(....).)))))	-34.7 kcal/mol	52.1 °C

Sequence	folding enthalpy [1]	Tm [2]
GCACATCGAAAGATATGC (((.(((....))).)))	-30.2 kcal/mol	42.9 °C
GCACATCGAAAGATTGC (((.(((....))))))	-27.9 kcal/mol	46 °C
GCACATGAAAATGTGC ((((((....))))))	-39.8 kcal/mol	62.4 °C
GCACATGGAAACACGTGC ((((.((....)).))))	-41 kcal/mol	46.7 °C
GCACCAACGAAAGTTTGC (((..(((....))))))	-13.5 kcal/mol	27.9 °C
GCACCACGAAAGTGCTGC (((.(((....))).)))	-25.2 kcal/mol	50.5 °C
GCACCAGGAAACCAGTGC ((((..(....)..))))	-30.5 kcal/mol	39 °C
GCACCCGAAAGGGCGTGC ((((((....)))..)))	-29.6 kcal/mol	51.2 °C
GCACCCGAAAGGGGCTGC ((((((....)))..)))	-17.9 kcal/mol	65.3 °C
GCACCCGAAAGGGGGTGC ((((((....)))..)))	-21 kcal/mol	66.8 °C
GCACCCGAAAGGGTATGC ((((((....)))..)))	-13.9 kcal/mol	48.3 °C
GCACCCGAAAGGGTCTGC ((((((....)))..)))	-13.3 kcal/mol	49.1 °C
GCACCCGAAAGGGTTGC ((((((....))).)))	-22.5 kcal/mol	63.3 °C
GCACCCGGAAACGAGTGC ((((.((....)).))))	-48.8 kcal/mol	51.6 °C
GCACCGCGAAAGCATTGC (((..((....))..)))	-10.3 kcal/mol	33.4 °C
GCACCGCGAAAGCCGAGC ((.(.((....)).).))	-12.9 kcal/mol	39 °C
GCACCGCGAAAGCCGTGC ((((.((....)).))))	-31.1 kcal/mol	62.2 °C
GCACCGCGAAAGCGCGGC ((..(((....)))..))	-11 kcal/mol	45 °C
GCACCGCGAAAGCTGGGC ((.(.((....)).).))	-19.1 kcal/mol	57.5 °C

Source: the array DNA melting data of Ke et al. (doi:10.1101/2024.01.08.574731)
